Most compounds without a hit are left out; they make up all but 1.6% or so of the library.
MBD2 inh: blocks human MBD2 binding to methylated DNA; Q9UBB5; TR-FRET, MBD2 binding to methylated oligonucleotide; inhibition, % at 4.4 µM; actives 0.31% (n = 370,000); in the data active means inhibition above about 13%
Target sequence (Q9UBB5 whole entry, looked up): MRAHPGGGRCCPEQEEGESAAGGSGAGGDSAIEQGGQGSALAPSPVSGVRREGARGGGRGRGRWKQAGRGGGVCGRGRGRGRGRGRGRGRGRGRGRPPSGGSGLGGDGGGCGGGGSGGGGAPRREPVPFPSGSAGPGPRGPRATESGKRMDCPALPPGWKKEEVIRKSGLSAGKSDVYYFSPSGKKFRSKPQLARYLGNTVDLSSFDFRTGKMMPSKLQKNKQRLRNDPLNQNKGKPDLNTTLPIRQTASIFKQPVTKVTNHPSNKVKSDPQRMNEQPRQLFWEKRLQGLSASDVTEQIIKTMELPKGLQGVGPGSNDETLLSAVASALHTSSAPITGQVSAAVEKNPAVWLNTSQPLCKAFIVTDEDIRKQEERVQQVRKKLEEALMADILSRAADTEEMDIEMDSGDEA
LEDGF integ inh: blocks HIV-1 LEDGF/p75-dependent DNA integration. inhibition, % at 3.7 µM. TR-FRET IN-LEDGF/p75 DNA integration, Eu/Cy5. actives 0.64% (n = 370,000);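 active means inhibition above the screen-wide mean plus 3 SD, cut at about 13% in these data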;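 further: signal is the Cy5 over europium emission ratio at 671 and 618 nm; 0% = plate median of compound wells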
UHRF1 MBD2 ctr: human UHRF1 methylated DNA binding inhibitors | inhibition, % at 4.4 µM | actives 0.75% (n = 370,000) | UHRF1 binding to methylated oligo, TR-FRET;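 further: UHRF1 SRA domain binding a hemimethylated CpG hairpin DNA probe; 0% = median of test compound wells and 100% = reference inhibitor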
TDP2 absorb: TDP2 (human) inhibition, absorbance primary screen; inhibition, % at 12.8 µM; AID 720702; O95551; actives 0.34% (n = 370,000); recombinant TDP2, T5PNP hydrolysis, p-nitrophenol absorbance 415 nm;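 active means inhibition above the mean of all tested compounds plus 3 SD, set per campaign, cut at about 25% in these data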;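 further: 0% = DMSO with enzyme and 100% = buffer with substrate but no TDP2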
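Material: recombinant human TDP2; quantity: TDP2 enzyme at 120 nM final; medium: Tris-HCl pH 7.5 with MgCl2; compound: single concentration, 12.8 µM nominal, with 1% DMSO; incubation: 2 h enzyme incubation at 37 °C; signal: epi absorbance; measure: percent inhibition; benchmarks: high control without enzyme, low control DMSO plus TDP2; repeats: singlicate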
UHRF1 ctr MBD2: counter-screen for MBD2 inhibitors: human UHRF1 methylated DNA binding inhibitors. AID 720530. inhibition, % at 4.4 µM. shares compounds with MBD2 inh. actives 25% (n = 1,000). UHRF1 binding to methylated oligonucleotide, TR-FRET;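 further: UHRF1 SRA domain binding a labeled hemimethylated CpG hairpin DNA; 0% = vehicle only and 100% = reference inhibitor with vehicle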
MBD2 DBD conf: confirmation of human MBD2-DBD methylated oligonucleotide binding inhibitors. shares compounds with MBD2 inh. TR-FRET MBD2-DBD binding to methylated oligonucleotide. inhibition, % at 4.4 µM. actives 26% (n = 1,000); in the data active means inhibition above about 14%
Numbers without * were called inactive; nt = no result shown. Unless noted, no stated cut-off is given here; in the data, active means inhibition above about 21%; inactive means the rest.

SMILES	MBD2 inh	LEDGF integ inh	UHRF1 MBD2 ctr	TDP2 absorb	UHRF1 ctr MBD2	MBD2 DBD conf
Cc1ccc(CC(=O)Nc2cccc(C)n2)cc1	15*	4	20	7	6	3
CCOC(=O)C1=C(COC(=O)C2CC(=O)N(c3ccc(C)cc3)C2)NC(=O)NC1C (stereo not given)	14*	5	37*	-2	2	1
O=C(CSc1ccc(Br)cc1)Nc1ccc(N2CCOCC2)cc1	-7	-1	-2	4	nt	nt
CCOc1ccc(C(=O)NCC(=O)OCc2c(C)noc2C)cc1	-1	1	-1	8	nt	nt
Cc1ccc(C)c(NC(=O)CSc2nnc([C@@H](N)Cc3ccccc3)o2)c1	2	-4	1	13	nt	nt
O=C(Cc1cccs1)N/N=C\c1ccc(O)cc1	1	1	-1	-1	nt	nt
O=C(O)c1ccc(-n2cccc2/C=N\NC(=O)c2cc3cc(Br)ccc3o2)cc1	33*	7	62*	0	66*	41*
CC1=NN(c2ccccc2)C(=O)/C1=C\c1cc(C)n(-c2ccccc2)c1C	-2	-1	-3	0	nt	nt
CC(C)(C)C(=O)Nc1cc(S(=O)(=O)N2CCCCC2)ccc1N1CCCCC1	14*	-2	21	-9	6	3
Cc1ccc(C)c(S(=O)(=O)Nc2ccc(O)c(C(=O)O)c2)c1	1	-2	1	0	nt	nt
NS(=O)(=O)c1ccc(CCNC(=O)c2ccc3nccnc3c2)cc1	15*	3	18	7	34*	26*
Cn1cccc1CC(=O)N/N=C/C=C/c1ccco1	23*	48*	53*	-12	26*	24*
CCOCCCNC(=O)C(c1ccc(C)cc1)N1CCOCC1 (stereo not given)	2	4	0	5	nt	nt
Cc1ccc(S(=O)(=O)N2CCOCC2)cc1NC(=O)CNCc1cccnc1	-8	5	1	19	nt	nt
CCc1ccc(/C=C2\SC(=S)N(CCCC(=O)Nc3cc(C)on3)C2=O)cc1	15*	-1	-1	2	3	2
CN(C(=O)COC(=O)c1cncc(Br)c1)C1CCS(=O)(=O)C1 (stereo not given)	-7	4	-2	-5	nt	nt
COCCN(C(=O)COC(=O)c1cc2c(s1)CCC2)c1c(N)n(Cc2ccccc2)c(=O)[nH]c1=O	65*	54*	96*	4	100*	91*
c1cncc(-c2nc(NCCCn3ccnc3)c3ccccc3n2)c1	4	4	-2	11	nt	nt
O=C(COC(=O)CN1C(=O)c2ccccc2C1=O)Nc1ccccc1[N+](=O)[O-]	19*	1	24*	6	3	2
CC1(C)CC(=O)C=C(NCc2ccco2)C1	35*	-2	2	1	4	3
CC(=O)Nc1ccc(S(=O)(=O)NC2=C(N3CCN(C)CC3)C(=O)c3ccccc3C2=O)cc1	-14	5	-11	24	nt	nt
CCc1cccc(NS(=O)(=O)c2ccc3c(c2)oc(=O)n3C)c1	-9	1	1	3	nt	nt
CCOC(=O)C1CCN(C(=O)COC(=O)c2ccc([N+](=O)[O-])o2)CC1	-2	5	-6	-4	nt	nt
Cc1cc(C)c2nc3nc(C)c(C)cc3c(N)c2c1	21*	-1	26*	3	41*	38*
CCOC(=O)C1C(=O)C=C(c2ccc(C)cc2)CC1c1ccc([N+](=O)[O-])cc1 (stereo not given)	0	-6	2	-9	nt	nt
SMILES	MBD2 inh	LEDGF integ inh	UHRF1 MBD2 ctr	TDP2 absorb	UHRF1 ctr MBD2	MBD2 DBD conf
Cc1cc(OCC(=O)Nc2ccc(CN3CCOCC3)cc2)c2c(C)c(C)c(=O)oc2c1	2	-2	-4	7	nt	nt
Cc1ccc(C)c2nc(Cl)c(C#N)cc12	14*	-5	2	1	3	4
O=C(/C=C/c1cccc(Br)c1)N1CCN(c2ccccn2)CC1	14*	-3	35*	0	4	3
CCn1cnc2cc(NC(=O)COc3ccc(C)cc3)ccc21	15*	-3	3	6	3	4
O=C(NCc1ccc2c(c1)OCO2)C1CCC(CNS(=O)(=O)c2ccc(Cl)cc2)CC1 (stereo not given)	20*	-1	-2	12	8	3
COc1cccc(NC(=O)CN(C)C(=O)c2cc3c(s2)CCC3)c1	27*	9	55*	-8	30*	26*
CCc1ccc(/C=C2\SC(=S)N(CCC(=O)Nc3cc(C)on3)C2=O)cc1	-1	0	-4	2	nt	nt

High-throughput results: PubChem BioAssay, The Scripps Research Institute Molecular Screening Center
